High-throughput results deposited in PubChem by The Scripps Research Institute Molecular Screening Center.
The list is not random: actives were taken first. Their share in the collection is about 0.55%.
OXTR ag = agonists of human oxytocin receptor; activation, % at 3 µM; CHO-OTR cells, Fluo-8 calcium fluorescence; normalized: DMSO 0%, oxytocin 100%; 0.32% of 320,000 active; P30559;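 active = activation above the mean of all tested compounds plus 3 SD, cutoff set per screening run, cut at about 20% in these data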;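 note: peak over basal fluorescence ratio from a 100 s FLIPR kinetic read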
V1aR counter = V1a receptor agonism, counter-screen for OXTR agonists. P37288. CHO-V1R cells, Fluo-8 calcium fluorescence, agonist mode; 0% DMSO, 100% 3 nM vasopressin. activation, % at 3 µM. 0.25% of 320,000 active;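 active = activation above the mean activation of all tested compounds plus 3 SD, per screening run, cut at about 20% in these data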;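 note: signal is peak over basal fluorescence ratio across a 100 second FLIPR read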
zfTRPN1 agonist = zebrafish TRPN1 (NompC) channel agonism; HEK293 zebrafish TRPN1-YFP, Fluo-8 calcium fluorescence; 100% = response to 87 µM carbachol; 0.18% of 220,000 active; activation, % at 3 µM;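 active = activation above its plate's cutoff, the mean activation of test wells on that plate plus 3 SD, cut at about 19% in these data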
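Assay system: Zebrafish TRPN1-YFP in HEK293 cells | Incubation: Dye loading 1 h at 37 °C, then 30 min room temperature | Measured by: Kinetic Fluo-8 fluorescence, ex 470-495, em 515-575 nm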
TRPML3 ag = human mucolipin-3 channel agonism | Q8TDD5 | HEK293 TRPML3-YFP, Fluo-8 calcium fluorescence; 100% = the carbachol control signal | activation, % at 3 µM | 0.29% of 220,000 active | AID 1448;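 active = activation above its plate's cutoff, the mean activation of the plate's test wells plus 3 SD, cut at about 12% in these data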
Target sequence (Q8TDD5 whole entry, looked up): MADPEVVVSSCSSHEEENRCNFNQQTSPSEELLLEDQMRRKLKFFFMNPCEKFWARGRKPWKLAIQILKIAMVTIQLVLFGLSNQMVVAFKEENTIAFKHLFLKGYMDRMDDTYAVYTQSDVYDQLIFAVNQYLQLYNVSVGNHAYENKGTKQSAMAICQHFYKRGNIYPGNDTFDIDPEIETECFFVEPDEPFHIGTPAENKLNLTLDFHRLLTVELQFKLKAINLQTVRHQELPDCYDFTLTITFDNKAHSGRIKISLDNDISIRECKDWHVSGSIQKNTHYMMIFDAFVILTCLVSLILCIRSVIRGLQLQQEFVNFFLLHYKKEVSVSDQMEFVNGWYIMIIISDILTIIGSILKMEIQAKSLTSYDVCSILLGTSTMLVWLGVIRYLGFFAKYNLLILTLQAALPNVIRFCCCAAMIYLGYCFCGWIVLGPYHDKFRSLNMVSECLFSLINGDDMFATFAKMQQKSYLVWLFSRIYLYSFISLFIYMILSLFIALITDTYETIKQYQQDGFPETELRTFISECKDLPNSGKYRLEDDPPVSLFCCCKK
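Material: TRPML3-YFP stable HEK293 cells | Dosing: One concentration, 3 µM nominal, 0.3% DMSO | Timing: 125 s total fluorescence read per well | Technique: Fluo-8 calcium dye fluorescence, ex 470-495, em 515-575 nm | Measure: Percent activation from peak-to-basal fluorescence ratio, scaled between DMSO and carbachol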
OXTR potentiator = potentiates the human oxytocin receptor response | CHO-OTR cells, Fluo-8 calcium fluorescence, potentiator mode; 0% = oxytocin EC15, 100% = EC100 | activation, % at 3 µM | 0.061% of 320,000 active | AID 2445;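 active = activation above that plate's cutoff, the mean activation of tested compounds plus 3 SD, cut at about 6.6% in these data, passing the limit was not always enough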
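Assay system: CHO cell line stably expressing human OTR. Reagent: EC15 oxytocin agonist. Dosing: single dose, 3.0 µM nominal final compound concentration. Timing: compound 6 min at room temperature before oxytocin, 100 s read. Signal: kinetic Fluo-8 calcium fluorescence. Controls: oxytocin EC15 low and EC100 high.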
A number is an active result.

Nc1ccccc1C(=O)N/N=C1\C2CN3CCN(C2)CC1(c1ccccc1)C3 was read as OXTR ag inactive, V1aR counter inactive, zfTRPN1 agonist inactive, TRPML3 ag inactive and OXTR potentiator 14.
COc1ccc(-n2ccn(CC(=O)Nc3ccccc3OC)c(=O)c2=O)cc1 was read as OXTR ag inactive, V1aR counter inactive and OXTR potentiator inactive.
For CSCCC(NC(=O)c1ccccc1Cl)C(=O)N1CCCCC1 (configuration not stated) the results were OXTR ag inactive, V1aR counter inactive and OXTR potentiator inactive.
For O=C(Nc1ccccc1)Nc1ccc2snnc2c1 the results were OXTR ag inactive, V1aR counter inactive, zfTRPN1 agonist 21, TRPML3 ag inactive and OXTR potentiator inactive.
`COc1ccc(CC(=O)OCC(=O)N(C)C2CCS(=O)(=O)C2)cc1OC` (configuration not stated) gave OXTR ag inactive, V1aR counter inactive and OXTR potentiator inactive.
COc1ccc(C/C(N)=N/OC(=O)CCc2ccccc2)cc1 was read as OXTR ag inactive, V1aR counter inactive and OXTR potentiator inactive.
For O=S(=O)(Nc1ccc(F)cc1)c1ccc(S(=O)(=O)N2CCOCC2)cc1 the results were OXTR ag 27, V1aR counter 22 and OXTR potentiator inactive.
`O=c1ccc2c(-c3ccccc3)c3ccc(O)cc3oc-2c1` gave OXTR ag 850, V1aR counter active and OXTR potentiator inactive.
`CC(c1ccccc1C(O)(c1ccccc1)c1ccccc1)N(C)C` (configuration not stated) gave OXTR ag 43, V1aR counter 48, zfTRPN1 agonist 22, TRPML3 ag 15 and OXTR potentiator inactive.
CC1(c2ccc(OC(F)F)cc2)NC(=O)N(CC(=O)Nc2cccc(F)c2)C1=O (configuration not stated) was read as OXTR ag 53, V1aR counter 31 and OXTR potentiator inactive.
Screening N#C/C(=C/c1ccc(N2CCOCC2)o1)C(=O)NC1CCCCC1 returned OXTR ag inactive, V1aR counter inactive, zfTRPN1 agonist inactive, TRPML3 ag inactive and OXTR potentiator inactive.
For CC(=O)Nc1ccc(Sc2ncccc2C(=O)Nc2ccc(OC(F)(F)F)cc2)cn1 the results were OXTR ag 71, V1aR counter 67, zfTRPN1 agonist 48, TRPML3 ag 31 and OXTR potentiator inactive.
Screening COc1ccc(C2C(C(=O)c3cccs3)=C(O)C(=O)N2c2cccc(C)n2)cc1 (configuration not stated) returned OXTR ag inactive, V1aR counter inactive, zfTRPN1 agonist inactive, TRPML3 ag inactive and OXTR potentiator inactive.
N#C/C(=C\c1ccc(N2CCOCC2)o1)C(=O)Nc1ccc(O)cc1 was read as OXTR ag 20, V1aR counter 29, zfTRPN1 agonist inactive, TRPML3 ag inactive and OXTR potentiator inactive.
CCN(CC)c1ccc(/C=C(/C#N)C(=O)NC(C)C)o1 was read as OXTR ag inactive, V1aR counter inactive, zfTRPN1 agonist inactive, TRPML3 ag inactive and OXTR potentiator inactive.
`O=C(Nc1csc([N+](=O)[O-])c1)Nc1c(Cl)cccc1Cl` gave OXTR ag inactive, V1aR counter inactive, zfTRPN1 agonist inactive, TRPML3 ag inactive and OXTR potentiator inactive.
Screening CC(C)S(=O)(=O)c1csc(NC(=O)Nc2ccc(Cl)cc2)c1 returned OXTR ag inactive, V1aR counter inactive, zfTRPN1 agonist 21, TRPML3 ag inactive and OXTR potentiator inactive.
For COc1cccc(NC(=S)NC(=O)Cc2ccc(Cl)cc2)c1 the results were OXTR ag 24.5, V1aR counter 30.9 and OXTR potentiator inactive.
Screening CC(=O)Nc1ccc(Sc2ncccc2C(=O)Nc2cc(Cl)cc(Cl)c2)cn1 returned OXTR ag inactive, V1aR counter inactive, zfTRPN1 agonist inactive, TRPML3 ag inactive and OXTR potentiator inactive.
Screening COc1ccc(-c2[nH]nc3oc(=O)c(CCO)c(C)c23)cc1 returned OXTR ag inactive, V1aR counter inactive, zfTRPN1 agonist inactive, TRPML3 ag inactive and OXTR potentiator inactive.
`O=C(Nc1cc(Cl)ccc1-n1cncn1)c1ccc([N+](=O)[O-])s1` gave OXTR ag inactive, V1aR counter inactive and OXTR potentiator inactive.
CCN(CC)c1ccc(C(=O)O)cc1 was read as OXTR ag inactive, V1aR counter inactive, zfTRPN1 agonist inactive, TRPML3 ag inactive and OXTR potentiator inactive.
Screening O=c1c(O)c(-c2cccs2)oc2ccccc12 returned OXTR ag 34.8, V1aR counter 58.8, zfTRPN1 agonist 25.8, TRPML3 ag 16.1 and OXTR potentiator inactive.
`O=C(Nc1nnc(-c2cccs2)o1)c1cccc(C(F)(F)F)c1` gave OXTR ag inactive, V1aR counter inactive, zfTRPN1 agonist 21, TRPML3 ag inactive and OXTR potentiator inactive.
For COc1ccc(/C=N/NC(=O)CC(=O)NCc2cccnc2)cc1 the results were OXTR ag inactive, V1aR counter inactive, zfTRPN1 agonist inactive, TRPML3 ag inactive and OXTR potentiator inactive.
O=C(Nc1ccc(F)cc1F)c1cccc(C(=O)Nc2ccc(F)cc2F)n1 was read as OXTR ag inactive, V1aR counter inactive and OXTR potentiator inactive.
`CC(Sc1nnnn1C)C(=O)NC1CCCC1` (configuration not stated) gave OXTR ag inactive, V1aR counter inactive and OXTR potentiator inactive.
For CC(C)c1nnc(N2C(=O)C(O)=C(C(=O)c3cccs3)C2c2ccccc2)s1 (configuration not stated) the results were zfTRPN1 agonist 183 and TRPML3 ag 114.
For CC[n+]1ccccc1/C=C1\Sc2ccc(C)cc2N1C the results were OXTR ag inactive, V1aR counter inactive and OXTR potentiator inactive.
Screening O=C(NCc1ccco1)/C(=C\c1cccs1)NC(=O)c1ccco1 returned OXTR ag inactive, V1aR counter inactive, zfTRPN1 agonist inactive, TRPML3 ag inactive and OXTR potentiator inactive.
Screening CCOC(=O)CC1C(=O)NCCN1c1nc2ccc(C)cn2c(=O)c1/C=C1\SC(=S)N(C(C)CC)C1=O (configuration not stated) returned OXTR ag inactive, V1aR counter inactive, zfTRPN1 agonist 20, TRPML3 ag inactive and OXTR potentiator inactive.
For Cc1ccc(N=Cc2sc(O)c3ccccc23)cc1 the results were OXTR ag 29, V1aR counter 37, zfTRPN1 agonist inactive, TRPML3 ag inactive and OXTR potentiator inactive.
`CCCCc1ccc(N/C(N)=N/c2nc(C)cc(C)n2)cc1` gave OXTR ag 57.5, V1aR counter 61.5, zfTRPN1 agonist 108.6, TRPML3 ag 80.1 and OXTR potentiator inactive.
Screening O=C(Nc1cccc(C(=O)O)c1)/C(=C\c1ccccc1Cl)NC(=O)c1ccco1 returned OXTR ag inactive, V1aR counter inactive and OXTR potentiator inactive.
